The source of these data is ChEMBL document CHEMBL3351414, “Novel 9'-substituted-noscapines: synthesis with Suzuki cross-coupling, structure elucidation and biological evaluation” (Eur J Med Chem, 2014).

Experiment [1] concerns the target T1, Tubulin (Bos taurus, UniProt Q6B856+Q862L2+Q862F3). In words: Inhibition of bovine brain tubulin assessed as rate of assembly preincubated for 15 mins by turbidimetry. Put shortly: (§1)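 Bovine brain tubulin at 10 µM (1.0 mg/mL) in 0.8 M monosodium glutamate pH 6.6 with 4% DMSO and varying compound was preincubated 15 min at 30 °C, then chilled. GTP was added to 0.4 mM final and the temperature jumped from 0 to 30 °C. Turbidity was followed at 350 nm, scoring either maximum rate or extent of assembly at 20 min.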

For a further experiment, the target named is Tubulin (Bos taurus) (UniProt Q6B856+Q862L2+Q862F3). In words: Displacement of [3H]colchicine from bovine brain tubulin at 500 uM after 10 mins by liquid scintillation counting.
For experiment [2], the target named is T1, Tubulin. The experiment in a line: Inhibition of bovine brain tubulin assessed as extent of assembly preincubated for 15 mins by turbidimetry. Put shortly:
as §1

For a further experiment, the system named is CCRF-CEM. In words: Antiproliferative activity against human CEM cells assessed as reduction in cell viability after 72 hrs by MTT assay. It is filed as functional, cell-based. (In general: Tetrazolium assays rely on reduction of a dye to a coloured formazan, in cell work by metabolically active cells.)
In experiment [3] the test system is PBL. The experiment in a line: Cytotoxicity against resting human PBLs assessed as reduction in cell growth. It is filed as cell-based. A digest of the protocol:
(§2)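 Peripheral blood lymphocytes from healthy donors, tested either resting (no PHA) or PHA-stimulated. Value is the concentration reducing cell growth by 50%, mean ± SEM of three separate experiments.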

The next experiment has as its system HeLa. In words: Antiproliferative activity against human HeLa cells assessed as reduction in cell viability after 72 hrs by MTT assay. It is filed as functional, cell-based. A digest of the protocol: (§3)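 Cells kept in RPMI-1640 (Jurkat, SEM, RS4;11) or DMEM (A549, HeLa, IGROV-1, HT-29) with 10% FBS plus penicillin/streptomycin. 8×10^3 cells per well were left 18 h at 37 °C in 5% CO2. Medium was then replaced with fresh medium holding graded compound concentrations from 10 mM DMSO stocks. Cells were incubated 72 h and viability read by MTT. IC50 is the mean ± SEM from dose–response curves of at least three independent experiments.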

Experiment [4] in a line: Antiproliferative activity against human SEM cells assessed as reduction in cell viability after 72 hrs by MTT assay. It is filed as functional, cell-based. A digest of the protocol: as §3
The next experiment relates to IGROV-1. In words: Antiproliferative activity against human IGROV1 cells assessed as reduction in cell viability after 72 hrs by MTT assay. It is filed as functional, cell-based. As to conditions: IGROV-1, 72 h. A digest of the protocol: as §3
For a further experiment, the system named is LoVo. In words: Antiproliferative activity against human LoVo cells assessed as reduction in cell viability after 72 hrs by MTT assay. It is filed as functional, cell-based.
Experiment [5] is described as follows: Antiproliferative activity against human RS4:11 cells assessed as reduction in cell viability after 72 hrs by MTT assay. It is filed as functional, cell-based. As to conditions: RS4-11, 72 h. A digest of the protocol:
as §3

The test system of a further experiment is HT-29. In words: Antiproliferative activity against human HT-29 cells assessed as reduction in cell viability after 72 hrs by MTT assay. It is filed as functional, cell-based. The following applies: HT-29, 72 h. Put shortly:
as §3

The next experiment deals with A549. In words: Antiproliferative activity against human A549 cells assessed as reduction in cell viability after 72 hrs by MTT assay. It is filed as functional, cell-based. The following applies: A549, 72 h. Put shortly:
as §3

Experiment [6] has as its system PBL. The experiment in a line: Cytotoxicity against PHA-stimulated human PBLs assessed as reduction in cell growth. It is filed as cell-based. A digest of the protocol:
as §2

In another experiment the test system is Jurkat. The experiment in a line: Antiproliferative activity against human Jurkat cells assessed as reduction in cell viability after 72 hrs by MTT assay. It is filed as functional, cell-based. Put shortly: as §3
For experiment [7], the target named is T1, Tubulin. The experiment in a line: Displacement of [3H]colchicine from bovine brain tubulin assessed as rate of assembly after 10 mins by liquid scintillation counting. (In a radioligand displacement assay an active substance lowers the binding of a labelled ligand.)

For the compound `COc1ccc2c(c1OC)C(=O)O[C@@H]2[C@H]1c2c(cc3c(c2OC)OCO3)CCN1C` [NOSCAPINE], the figures for the IC50 on Tubulin [1] and on Tubulin [2] were 170 µM and above 400 µM, respectively. The compound further came in with an inhibition on Tubulin (Bos taurus) of 44%.

Consider `COc1ccc2c(c1OC)C(=O)O[C@@H]2[C@H]1c2c(c(-c3ccc4ccccc4c3)c3c(c2OC)OCO3)CCN1C`, for which the IC50 is 23.3 µM with CCRF-CEM; above 200 µM with PBL [3]; 27.4 µM in the experiment on HeLa; 8.4 µM in experiment [4]; 67 µM in the experiment on IGROV-1; 60.3 µM in the experiment with LoVo. For the same compound, the IC50 is 30.8 µM in experiment [5]; 58.5 µM with HT-29; 48.1 µM in the experiment on A549; above 200 µM with PBL [6]; 20 µM with Jurkat.

With `COc1ccccc1-c1c2c(c(OC)c3c1OCO3)[C@H]([C@H]1OC(=O)c3c1ccc(OC)c3OC)N(C)CC2`, the IC50 is above 400 µM at Tubulin [1]; 6.9 µM in the experiment on CCRF-CEM; above 200 µM with PBL [3]; 30.8 µM in the experiment with HeLa; above 400 µM on Tubulin [7]; 22.2 µM in [4]. For the same compound, the IC50 in the experiment on IGROV-1 is 90.9 µM; with LoVo, 57.1 µM; on Tubulin [2], above 400 µM; in [5], 13.8 µM; in the experiment with HT-29 it was 72.7 µM; with A549, 59.7 µM. In addition, the results for the IC50 in the experiment with PBL [6] and with Jurkat were 42.4 µM and 33.6 µM, respectively. On Tubulin (Bos taurus), this compound came in with an inhibition of 13%.

In the case of `COc1ccc(-c2c3c(c(OC)c4c2OCO4)[C@H]([C@H]2OC(=O)c4c2ccc(OC)c4OC)N(C)CC3)cc1`, the IC50 in the experiment with CCRF-CEM is 25.8 µM; in the experiment with PBL [3], above 200 µM; in experiment [4], 15.1 µM; with IGROV-1, 55.6 µM; in the experiment on LoVo, 28.8 µM; in experiment [5], 12.6 µM. Besides, the 50% inhibitory concentration (IC50) with HT-29 was 47.8 µM; with A549 it was above 100 µM; in the experiment with PBL [6] it was above 200 µM; in the experiment on Jurkat it was 11.3 µM.

As usually defined, the IC50 is the midpoint of a concentration-inhibition curve. For orientation: inhibition means how much of the control response was suppressed.
